Data reported in publication PMC3589724 (Scientific Reports, 2013).
Where two headings read alike, the source gives them in different places.

Legend:
[1] = system: apoCaM; experiment: ITC binding to apo CaM; conditions: for Association constant Ka: apoCaM, buffer A (20 mM Imidazole pH 8.0, 100 mM NaCl, 2 mM EGTA), 24°C, single-site fitting model
How it was run: (§1)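 CaM (His6-tagged, E. coli-expressed; mutants made by inverse PCR) is injected into full-length wild-type or point-mutant Nm/Ng, or into synthetic IQ peptides (Nm 34–57, Ng 27–50). Apo and mutant CaM are in buffer A; Ca2+/CaM is in buffer B. Samples are degassed. VP-ITC or iTC200, 24°C, 10 (or 2) μl injections at 5 (or 2) min intervals. Buffer-titration dilution heats are subtracted, and a single-site fit gives Ka.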

[2] = system: CaME85A/F142A; experiment: ITC binding to CaM double mutant E85A/F142A; conditions: buffer A (20 mM Imidazole pH 8.0, 100 mM NaCl, 2 mM EGTA), 24°C
How it was run: as §1

[3] = system: Ca^2+/CaM; experiment: ITC binding to Ca^2+/CaM; conditions: buffer B (20 mM HEPES pH 8.0, 100 mM NaCl, 10 mM CaCl2), 24°C, single-site fitting model
How it was run: as §1

[4] = system: CaM; conditions: in vivo CaM binding, cited from earlier work
[5] = system: synaptic transmission, CA1 hippocampal synapses; conditions: cited from earlier work
[6] = Ser36-phosphorylated; cited from earlier work
[7] = system: CaMWT; experiment: ITC binding to wild-type CaM; conditions: point mutants of Nm/Ng
How it was run: as §1

Row | Association constant Ka [1] | Association constant Ka [3] | Substance | Ng-CaM binding [4] | other results
1 | 7.9 10^6 M^−1 | 0.52 10^6 M^−1 | neuromodulin [NmWT] |  | Association constant Ka [2]: 0.46 10^6 M^−1
2 |  |  | Arg38Gln (R38Q): Ng point mutant Arg38Gln (literature) | reduce Ng-CaM binding | Ng-CaM binding ([4]; listed as Arg38Gln): reduce the binding strength
3 | 23 10^6 M^−1 | 0.96 10^6 M^−1 | neurogranin [NgWT] |  | affinity to apo CaM relative to Ca^2+/CaM ([1]; in words): higher affinity than that to Ca^2+/CaM; synaptic transmission / strength ([5]; overexpression, listed as wild-type Ng): potentiates synaptic transmission; synaptic strength ([5]; through interaction with CaM): enhances synaptic strength
4 | 2.3 10^6 M^−1 | 0.3 10^6 M^−1 | NgIQ: synthetic wild-type IQ motif peptide of Ng, aa27–50 (NAAAAKIQASFRGHMARKKIKSGE) |  | 
5 | 25 10^6 M^−1 | 1.6 10^6 M^−1 | NmIQ: synthetic wild-type IQ motif peptide of Nm, aa34–57 |  | 
6 |  |  | Ile33Gln (I33Q): Ng point mutant Ile33Gln (literature) | completely inhibits the binding | 
7 |  |  | Ser36-phosphorylated Ng: Ng phosphorylated at Ser36 by PKC [reference compound] |  | binding to CaM and phosphatidic acid [6]: unable to bind CaM and phosphatidic acid; synaptic strength ([5]; Ser36-phosphorylated): unable to enhance synaptic strength
8 |  |  | NgR38A: full-length Ng point mutant Arg38Ala; GFP-tagged in the electrophysiology experiments |  | binding to apo CaM (in words) ([1]; mutant Ng): does not bind to the apo CaM; binding to CaM (in words) [7]: completely abolish
9 |  |  | Ser36Asp (S36D): Ng point mutant Ser36Asp (literature) | reduce Ng-CaM binding | 
